Results reported in ChEMBL document CHEMBL1629705, “PSI-7851, a pronucleotide of beta-D-2'-deoxy-2'-fluoro-2'-C-methyluridine monophosphate, is a potent and pan-genotype inhibitor of hepatitis C virus replication” (Antimicrob Agents Chemother, 2010).
pIC50: −log10 of the molar value. The source made the active and inactive calls. The calls are words filed in the database; no cut-off is given here.

Assays:
DNA polymerase beta = DNA polymerase beta (Homo sapiens, UniProt P06746); experiment: Inhibition of human DNA polymerase beta assessed as incorporation of [alpha-32P]dCTP up to 1mM preincubated for 30 mins by whatman DE81 paper binding assay
Procedure, shortened: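 Human DNA polymerase β at 18 μg/ml final, in 50 mM Tris pH 7.5, 50 mM NaCl, 5 mM MgCl2, activated calf thymus DNA and 20 μM each dNTP with [α-32P]dCTP. Triphosphate up to 1 mM. 37°C, stopped at 30 min with EDTA. Products quantified by DE81 paper binding; IC50 by nonlinear fit.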

[1] = target: T1, DNA polymerase subunit gamma-1 (Homo sapiens, UniProt P54098); experiment: Inhibition of human DNA polymerase gamma assessed as incorporation of [alpha-32P]dCTP up to 1mM preincubated for 30 mins by whatman DE81 paper binding assay
T1 sequence (P54098 whole entry): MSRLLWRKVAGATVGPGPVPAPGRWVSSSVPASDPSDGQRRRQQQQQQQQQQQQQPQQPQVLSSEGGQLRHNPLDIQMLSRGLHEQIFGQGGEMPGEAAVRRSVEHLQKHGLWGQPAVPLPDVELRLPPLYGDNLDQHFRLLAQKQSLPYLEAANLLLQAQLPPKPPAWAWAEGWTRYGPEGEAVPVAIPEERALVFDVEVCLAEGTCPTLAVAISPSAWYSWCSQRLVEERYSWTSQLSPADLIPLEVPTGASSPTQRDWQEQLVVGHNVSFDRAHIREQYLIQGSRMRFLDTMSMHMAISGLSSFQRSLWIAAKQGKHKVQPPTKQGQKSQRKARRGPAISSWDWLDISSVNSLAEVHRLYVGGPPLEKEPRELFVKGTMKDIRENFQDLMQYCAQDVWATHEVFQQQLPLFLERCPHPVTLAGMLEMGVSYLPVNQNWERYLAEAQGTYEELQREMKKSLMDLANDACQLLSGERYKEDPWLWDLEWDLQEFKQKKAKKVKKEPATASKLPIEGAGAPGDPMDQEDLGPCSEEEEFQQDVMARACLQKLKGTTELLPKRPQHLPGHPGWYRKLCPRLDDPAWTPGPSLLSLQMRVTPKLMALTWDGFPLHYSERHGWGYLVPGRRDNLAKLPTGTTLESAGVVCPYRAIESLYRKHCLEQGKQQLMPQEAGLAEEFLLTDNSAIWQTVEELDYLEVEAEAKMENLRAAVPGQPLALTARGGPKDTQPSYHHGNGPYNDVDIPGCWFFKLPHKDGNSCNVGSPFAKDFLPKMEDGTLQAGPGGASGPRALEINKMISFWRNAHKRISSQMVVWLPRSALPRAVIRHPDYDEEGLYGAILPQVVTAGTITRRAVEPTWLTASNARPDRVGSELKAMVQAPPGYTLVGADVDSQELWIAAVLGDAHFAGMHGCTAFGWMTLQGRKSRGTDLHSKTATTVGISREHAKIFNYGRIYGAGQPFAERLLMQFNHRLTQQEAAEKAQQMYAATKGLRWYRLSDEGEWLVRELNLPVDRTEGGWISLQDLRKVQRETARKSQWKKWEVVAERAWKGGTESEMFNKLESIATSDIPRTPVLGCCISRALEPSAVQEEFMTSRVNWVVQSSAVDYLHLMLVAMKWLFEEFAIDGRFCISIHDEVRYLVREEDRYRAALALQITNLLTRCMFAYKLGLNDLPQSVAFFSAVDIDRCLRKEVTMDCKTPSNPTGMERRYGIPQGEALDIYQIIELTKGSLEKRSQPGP
Procedure, shortened: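 Human DNA polymerase α (20 μg/ml) or γ (50 μg/ml) in 50 mM Tris pH 7.5, 50 mM NaCl, activated calf thymus DNA, 20 μM each dNTP, [α-32P]dCTP, 5 mM MgCl2. Nucleotide inhibitor up to 1 mM. 37°C, quenched with EDTA at 30 min. Product measured by DE81 paper binding; IC50 by nonlinear fit.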

[2] = target: DNA-directed RNA polymerase II subunit RPB1 (Homo sapiens, UniProt P24928); experiment: Inhibition of human RNA polymerase 2 assessed as synthesis of RNA products at 1 uM
Procedure, shortened: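 In vitro transcription by HeLa nuclear extract from CMV immediate-early promoter DNA. Mix: 400 μM ATP, CTP and UTP, 16 μM GTP, [α-32P]GTP, 3 mM MgCl2, in 20 mM HEPES pH 7.9 buffer with KCl, EDTA, DTT and glycerol. Inhibitor up to 1 mM. 30°C for 60 min. RNA purified, run on 6% sequencing gel and quantified by phosphorimager.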

Hepatitis C virus [3] = experiment: Antiviral activity against Hepatitis C virus isolate Con1 infected in human HuH-7 cells assessed as inhibition of viral RNA replication after 4 days by luciferase reporter gene assay; format: functional, Hepacivirus hominis; settings: Con1, Huh-7, 96 h
Procedure, shortened: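 Genotype 1b Con1 subgenomic replicon cells (ET-lunet, 3,000 cells/well, firefly luciferase ET replicon; clone A, 1,500 cells/well) incubated 4 days with serially diluted compound. Replication read by luciferase luminescence and/or real-time RT-PCR.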

HepG2 = experiment: Cytotoxicity against human HepG2 cells assessed as effect on ribosome RNA gene level at up to 100 uM after 14 days by quantitative real-time PCR assay; format: cell-based; settings: hepg2, 336 h
Procedure, shortened: (§1)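 HepG2 or CEM cells incubated 14 days with compound up to 100 μM, ddC as control. Medium and compound replenished on days 7 and 11. Mitochondrial COXII gene and nuclear rDNA measured by multiplex quantitative RT-PCR.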

CCRF-CEM = experiment: Cytotoxicity against human CEM cells assessed as effect on ribosome RNA gene level at up to 100 uM after 14 days by quantitative real-time PCR assay; format: cell-based; settings: 336 h; procedure, shortened: as §1
[4] = Cytotoxicity against human HuH7 cells assessed as effect on cellular GAPDH RNA level after 8 days by quantitative real-time PCR; format: cell-based, Huh-7
Hepatitis C virus [5] = experiment: Antiviral activity against Hepatitis C virus assessed as log reduction in viral RNA at 1 uM after 3 weeks; format: functional, Hepacivirus hominis
Procedure, shortened: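 ET-lunet replicon cells seeded at 1 × 10^5/well without G418, treated at 0.1, 1 or 2 μM (final DMSO 0.5%). Passaged 1:3–1:4 every 3–4 days for 3 weeks with fresh compound. Then compound withdrawn and cells grown 3 more weeks in 0.25 mg/ml G418. HCV RNA by RT-PCR (ΔΔCt vs rRNA and DMSO controls, log change). Colonies fixed in formaldehyde and stained with crystal violet at 6 weeks.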

[6] = Cytotoxicity against human CEM cells; format: cell-based; settings: CEM (CCRF-CEM) cells
Procedure, shortened: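 Cells treated 8 days with compound serially diluted from 100 μM in DMSO-containing medium, gemcitabine (1 μM) or DMSO control. Viability by MTS-type tetrazolium assay, absorbance at 490 nm with medium-only blanks. Value derived by comparison with DMSO control wells.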

[7] = Cytotoxicity against human HepAD38 cells; format: cell-based

C[C@@]1(F)[C@H](O)[C@@H](COP(=O)(O)OP(=O)(O)OP(=O)(O)O)O[C@H]1n1ccc(=O)[nH]c1=O [GS-461203]
pIC50 (DNA polymerase beta): < 3.00 | pIC50 [1]: < 3.00 | inhibition [2]: Active

CC(C)OC(=O)[C@H](C)NP(=O)(OC[C@H]1O[C@@H](n2ccc(=O)[nH]c2=O)[C@](C)(F)[C@@H]1O)Oc1ccccc1 (stereo not given in full)
EC90 (Hepatitis C virus [3]): 4.32 µM | Activity (HepG2): Non-toxic | Activity (CCRF-CEM): Non-toxic | CC50 at 192 h [4]: > 100 µM | FC (Hepatitis C virus [5]): 4 | CC90 [6]: 28.5 µM | CC50 [7]: > 100 µM
